Test [1] has as its system Entamoeba histolytica. As to the kind of experiment: Antiamoebic activity against Entamoeba histolytica HM-1:IMSS trophozoites after 72 hrs by microdilution method. It is filed as functional, organism-based. In a few lines: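 E. histolytica HM1:IMSS trophozoites grown in TYIS-33 medium. Compounds dissolved in DMSO, diluted in medium to 1 mg/ml, then two-fold serial dilutions. Inoculum 1.7 × 10⁴ organisms/well. Plates gassed with N₂ and held at 37 °C for 72 h. Amoebae fixed in cold MeOH and stained with eosin, dye released with 0.1 N NaOH, OD read at 490 nm. Percent inhibition plotted against log dose; IC50 from linear regression.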
On the technique in general: In broth dilution the organism is exposed to a series of concentrations in liquid medium.

A short description of test [2]: Cytotoxicity against human kidney epithelial cells after 44 hrs by MTT assay. The class given is cell-based. The note with it: Epithelial cell. (In general: Tetrazolium assays rely on reduction of a dye to a coloured formazan, in cell work by metabolically active cells.)
A short description of test [3]: Selectivity index, ratio of IC50 for human kidney epithelial cells to IC50 for Entamoeba histolytica HM-1:IMSS trophozoites. More on the design: species or system Epithelial cell. In a few lines:
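Safety index calculated as IC50 in human kidney epithelial cells (MTT, 44 h plus 4 h) divided by IC50 against E. histolytica HM1:IMSS (72 h eosin-stained microdilution assay).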

One may read the IC50 as the concentration at which inhibition is half-maximal. A high value points to lower potency. For the compound `S=C(N1CCCC1)N1N=C(c2ccccc2)CC1c1ccc(C2CC(c3ccccc3)=NN2C(=S)N2CCCC2)cc1` (configuration not stated), the results for the half-maximal inhibitory concentration (IC50) in test [1] and in test [2] were more than 1.8 µM and more than 90 µM, respectively. The “Ratio IC50” value in test [3] is more than 50.

For `O=[N+]([O-])c1ccc(NC(=S)N2N=C(c3ccccc3)CC2c2ccc(C3CC(c4ccccc4)=NN3C(=S)Nc3ccc([N+](=O)[O-])cc3)cc2)cc1` (configuration not stated), the IC50 in test [1] is 0.42 µM; in test [2], more than 90 µM. Also, the “Ratio IC50” value in test [3] is more than 214.

With `S=C(NC1CCCC1)N1N=C(c2ccccc2)CC1c1ccc(C2CC(c3ccccc3)=NN2C(=S)NC2CCCC2)cc1` (configuration not stated), the 50% inhibitory concentration (IC50) in test [1] was more than 1.8 µM; in test [2] it was more than 90 µM. Moreover, the “Ratio IC50” value in test [3] is on record as more than 50.

For `S=C(NC1CCCCCCC1)N1N=C(c2ccccc2)CC1c1ccc(C2CC(c3ccccc3)=NN2C(=S)NC2CCCCCCC2)cc1` (configuration not stated), the IC50 in test [1] was 0.92 µM; in test [2], more than 90 µM. The “Ratio IC50” value in test [3] is more than 97.8.

As to `NC(=S)N1N=C(c2ccccc2)CC1c1ccc(C2CC(c3ccccc3)=NN2C(N)=S)cc1` (configuration not stated), the 50% inhibitory concentration (IC50) in test [1] is 1.57 µM; in test [2], more than 90 µM. Moreover, the “Ratio IC50” value in test [3] is more than 57.3.

As to `Cc1cccc(NC(=S)N2N=C(c3ccccc3)CC2c2ccc(C3CC(c4ccccc4)=NN3C(=S)Nc3cccc(C)c3)cc2)c1` (configuration not stated), the values for the IC50 in test [1] and in test [2] were more than 1.8 µM and more than 90 µM, respectively. Besides, the “Ratio IC50” value in test [3] is more than 50.

In the case of `Fc1ccc(NC(=S)N2N=C(c3ccccc3)CC2c2ccc(C3CC(c4ccccc4)=NN3C(=S)Nc3ccc(F)cc3F)cc2)c(F)c1` (configuration not stated), the half-inhibitory concentration (IC50) in test [1] was 0.62 µM; in test [2], more than 90 µM. Also, in test [3], the “Ratio IC50” value was more than 145.

Turning to `S=C(NC1CCCCC1)N1N=C(c2ccccc2)CC1c1ccc(C2CC(c3ccccc3)=NN2C(=S)NC2CCCCC2)cc1` (configuration not stated), the IC50 in test [1] was 1.16 µM; in test [2] it was more than 90 µM. In test [3], the “Ratio IC50” value was more than 77.6.

For the compound `Cc1ccc(NC(=S)N2N=C(c3ccccc3)CC2c2ccc(C3CC(c4ccccc4)=NN3C(=S)Nc3ccc(C)cc3)cc2)cc1` (configuration not stated), the concentration for half-maximal inhibition (IC50) in test [1] is more than 1.8 µM; in test [2] it was more than 90 µM. Moreover, in test [3], the “Ratio IC50” value is given as more than 50.

`CN(Cc1ccccc1)C(=S)N1N=C(c2ccccc2)CC1c1ccc(C2CC(c3ccccc3)=NN2C(=S)N(C)Cc2ccccc2)cc1` (configuration not stated): the half-maximal inhibitory concentration (IC50) in test [1] is more than 1.8 µM; in test [2], more than 90 µM. Moreover, the “Ratio IC50” value in test [3] was more than 50.

`Cc1ncc([N+](=O)[O-])n1CCO` [METRONIDAZOLE] registered an IC50 in test [2] of more than 100 µM. The “Ratio IC50” value in test [3] is more than 55.55.

The record behind these values is ChEMBL document CHEMBL1152827, “Bis-pyrazolines: synthesis, characterization and antiamoebic activity as inhibitors of growth of Entamoeba histolytica” (Eur J Med Chem, 2009).
